In brackets after ≈: the same amount, converted by molar mass.
How the values were obtained:
[1] = system: Mycobacterium tuberculosis; experiment: Antimycobacterial activity against rifampicin-resistant Mycobacterium tuberculosis H37Rv ATCC 35838 assessed as inhibition of bacterial growth by agar plate dilution method; format: functional
In short: (§1)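 MIC determined by agar plate dilution method; isoniazid and rifampin run as references.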

[2] = system: Mycobacterium tuberculosis; experiment: Antimycobacterial activity against isoniazid-resistant Mycobacterium tuberculosis H37Rv ATCC 35822 assessed as inhibition of bacterial growth by agar plate dilution method; format: functional; in short: as §1

Structure (SMILES) | MIC [1] [µg/mL] | MIC [2] [µg/mL]
NNC(=O)c1ccncc1 [ISONIAZID] | 0.25 (≈ 1.82 µM) | > 8
CO[C@H]1/C=C/O[C@@]2(C)Oc3c(C)c(O)c4c(O)c(c(/C=N/N5CCN(C)CC5)c(O)c4c3C2=O)NC(=O)/C(C)=C\C=C\[C@H](C)[C@H](O)[C@@H](C)[C@@H](O)[C@@H](C)[C@H](OC(C)=O)[C@@H]1C [RIFAMPIN] | > 2 | 0.03 (≈ 0.0365 µM)
CC(C)=CCC/C(C)=C/COc1ccc(C(=O)OCCCOc2cccc(Nc3nc4ccccc4c(=O)o3)c2)cc1 | 2.6 (≈ 4.57 µM) | 4.4 (≈ 7.74 µM)
CC(C)=CCC/C(C)=C/CC/C(C)=C/COc1ccc(C(=O)OCCCOc2cccc(Nc3nc4ccccc4c(=O)o3)c2)cc1 | 1.8 (≈ 2.83 µM) | 2.3 (≈ 3.61 µM)

Reference: ChEMBL document CHEMBL4706595, “1,3-Oxazine-2-one derived dual-targeted molecules against replicating and non-replicating forms of Mycobacterium tuberculosis” (Eur J Med Chem, 2020)
